Experimental data taken from ChEMBL document CHEMBL1157544, “New benzophenone-derived bisphosphonium salts as leishmanicidal leads targeting mitochondria through inhibition of respiratory complex II” (2010).
Activity calls are given as the source filed them. The rule behind the calls is not given here.

Legend:
Leishmania pifanoi = test: Antileishmanial activity against Leishmania pifanoi MHOM/VE/60/Ltrod after 96 hrs by MTT assay; format: functional
Method in brief: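 Axenic amastigotes harvested at late exponential phase, washed twice in HBSS plus 10 mM D-glucose (pH 7.2) and set at 2 × 10^7 cells/mL. Drug exposure 4 h at 32 °C, then washed. Regrowth 96 h at 32 °C in growth medium without phenol red, followed by MTT (1 mg/mL) reduction for 2 h at 32 °C. LC50 taken from sigmoidal curves; triplicates ± SD.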

Leishmania donovani [1] = test: Antileishmanial activity against Leishmania donovani MHOM/SC/00/1S-2D promastigotes after 48 hrs by MTT assay; format: functional
Method in brief: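 Late-exponential promastigotes washed twice in HBSS plus 10 mM D-glucose (pH 7.2) and resuspended at 2 × 10^7 cells/mL. Drug exposure 4 h at 25 °C, then cells washed to remove unbound drug. Regrowth 48 h at 25 °C in growth medium without phenol red, followed by MTT (1 mg/mL) reduction for 2 h at 25 °C. LC50 taken from sigmoidal inhibition curves; mean of triplicates ± SD.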

Leishmania donovani [2] = test: Antileishmanial activity against Leishmania donovani MHOM/SC/00/1S-2D promastigotes assessed as rhodamine 123 accumulation at LC50 by mitochondrial membrane potential assay; format: functional
Method in brief: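 Promastigotes held overnight in growth medium with each compound at its LC50, then loaded with 0.3 μg/mL rhodamine 123. Dye uptake measured by flow cytometry (ex 488/em 525 nm) and expressed as percent of untreated cells. 1 mM KCN used as the fully depolarized control.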

Leishmania donovani [3] = test: Antileishmanial activity against digitonized Leishmania donovani MHOM/SC/00/1S-2D promastigotes assessed as inhibition of oxygen consumption at 16 uM; format: functional, organism-based
Method in brief: (§1)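 Clark electrode at 25 °C. Promastigotes at 10^8 cells/mL in respiration buffer with 5 mM succinate and 1 mg/mL fatty-acid-free BSA. Cells permeabilized with 60 μM digitonin, then 100 μM ADP added for state 3. After a steady rate, compound added, then 10 μM FCCP, 0.1 mM TMPD + 1.7 mM ascorbate, 6.7 mM α-glycerophosphate, 2 mM malonate or 1 μM antimycin A. Rates taken from trace slopes.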

Leishmania donovani [4] = test: Induction of apoptosis in Leishmania donovani MHOM/SC/00/1S-2D promastigotes assessed as apoptotic cells at 1 uM propidium iodide fluorescence cytofluorometry; format: functional
Method in brief: (§2)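 Promastigotes incubated overnight with the compound, then stained with 50 μg/mL propidium iodide. The sub-G1 peak was measured by flow cytometry. 15 μM miltefosine under identical conditions served as the positive control.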

Leishmania donovani [5] = test: Induction of apoptosis in Leishmania donovani MHOM/SC/00/1S-2D promastigotes assessed as apoptotic cells at 15 uM propidium iodide fluorescence cytofluorometry; format: functional; method in brief: as §2
Leishmania donovani [6] = test: Antileishmanial activity against Leishmania donovani MHOM/SC/00/1S-2D promastigotes assessed as inhibition of proliferation at 5 um after 4 hrs; format: functional
Method in brief: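 Promastigotes washed into HBSS-Glc pH 7.2 at 2 × 10^7 cells/mL and exposed to drug for 4 h at 25 °C. Cells then washed and left to grow 48 h at 25 °C in growth medium without phenol red. Growth read by MTT reduction (1 mg/mL, 2 h). Triplicate samples.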

Leishmania donovani [7] = test: Induction of morphological changes in Leishmania donovani MHOM/SC/00/1S-2D promastigotes assessed as mitochondrial kinetoplast at 5 uM after 4 hrs; format: functional, organism-based
Method in brief: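 Promastigotes treated 4 h under the standard conditions, washed in PBS and fixed in 5% glutaraldehyde. Post-fixed in 2.5% OsO4 for 1 h, dehydrated through graded ethanol and propylene oxide, embedded in Epon 812 and imaged by transmission electron microscopy.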

Leishmania donovani [8] = test: Decrease in intracellular ATP level in Leishmania donovani MHOM/SC/00/1S-2D promastigotes assessed as luminescence at 0.6 to 8 uM; format: functional, organism-based
Method in brief: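 3-Luc promastigotes expressing cytoplasmic firefly luciferase, 2 × 10^7/mL in HBSS-Glc, loaded with 25 μM DMNPE-luciferin (final). Compound added at the luminescence plateau, counted as time zero and 100%. Luminescence recorded 80 min, averaged every 4 s, and normalized to untreated parasites.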

Leishmania donovani [9] = test: Antileishmanial activity against digitonized Leishmania donovani MHOM/SC/00/1S-2D promastigotes assessed as inhibition of oxygen consumption at 16 uM in presence of FCCP mitochondrial uncoupler; format: functional, organism-based; method in brief: as §1
Leishmania donovani [10] = test: Antileishmanial activity against digitonized Leishmania donovani MHOM/SC/00/1S-2D promastigotes assessed as restoration of oxygen consumption at 16 uM in presence of TMPD-ascorbate; format: functional; method in brief: as §1
Leishmania donovani [11] = test: Antileishmanial activity against Leishmania donovani MHOM/SC/00/1S-2D promastigotes assessed as plasma membrane integrity at 25 uM; format: functional, organism-based
Method in brief: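 SYTOX green uptake. Promastigotes (2 × 10^7/mL) in HBSS-Glc were preincubated with 1 μM dye before compound was added. Fluorescence read at ex 485/em 520 nm. Full permeation was defined by 0.1% Triton X-100.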

Leishmania donovani [12] = test: Antileishmanial activity against digitonized Leishmania donovani MHOM/SC/00/1S-2D promastigotes assessed as restoration of oxygen consumption at 16 uM in presence of alpha-glycerophosphate; format: functional, organism-based; method in brief: as §1
Leishmania donovani [13] = test: Induction of apoptosis in Leishmania donovani MHOM/SC/00/1S-2D promastigotes assessed as apoptotic cells at 2.5 uM propidium iodide fluorescence cytofluorometry; format: functional; method in brief: as §2

Compound | LC50 (Leishmania pifanoi) | LC50 (Leishmania donovani [1]) | Activity (Leishmania donovani [2]) | other results
CCC[P+](CCC)(CCC)Cc1ccc(C(=O)c2ccc(C[P+](CCC)(CCC)CCC)cc2)cc1 | > 50 µM | > 50 µM |  | 
O=C(c1ccc(C[P+](C2CCCCC2)(C2CCCCC2)C2CCCCC2)cc1)c1ccc(C[P+](C2CCCCC2)(C2CCCCC2)C2CCCCC2)cc1.[Br-].[Br-] | 1.67 µM | 3.3 µM | 42% | 
O=C(c1ccc(C[P+](c2ccccc2)(c2ccccc2)c2ccccn2)cc1)c1ccc(C[P+](c2ccccc2)(c2ccccc2)c2ccccn2)cc1.[Br-].[Br-] | 2.58 µM | 3.03 µM | 100% | 
C[P+](C)(C)Cc1ccc(C(=O)c2ccc(C[P+](C)(C)C)cc2)cc1 | > 50 µM | > 50 µM |  | 
CCCCC[P+](CCCCC)(CCCCC)Cc1ccc(C(=O)c2ccc(C[P+](CCCCC)(CCCCC)CCCCC)cc2)cc1.[Br-].[Br-] | 0.97 µM | 1.09 µM | 48% | Activity (Leishmania donovani [3]): Active; Activity (Leishmania donovani [4]): 22.1%; Activity (Leishmania donovani [5]): 24.9%; inhibition (INH) (Leishmania donovani [6]): 80%; Activity (Leishmania donovani [7]): Active; Activity (Leishmania donovani [8]): Active; Activity (Leishmania donovani [9]): Active; Activity (Leishmania donovani [10]): 50%; Activity (Leishmania donovani [11]): inactive; Activity (Leishmania donovani [12]): Active; Activity (Leishmania donovani [13]): 34.5%
Cc1ccccc1[P+](Cc1ccc(C(=O)c2ccc(C[P+](c3ccccc3)(c3ccccc3)c3ccccc3C)cc2)cc1)(c1ccccc1)c1ccccc1.[Br-].[Br-] | 1.51 µM | 1.9 µM | 55.75% | 
C[P+](C)(Cc1ccc(C(=O)c2ccc(C[P+](C)(C)c3ccccc3)cc2)cc1)c1ccccc1 | > 50 µM | > 50 µM |  | 
CC[P+](CC)(Cc1ccc(C(=O)c2ccc(C[P+](CC)(CC)c3ccccc3)cc2)cc1)c1ccccc1 | > 50 µM | > 50 µM |  | 
CC(C)[P+](Cc1ccc(C(=O)c2ccc(C[P+](C(C)C)(C(C)C)C(C)C)cc2)cc1)(C(C)C)C(C)C | > 50 µM | > 50 µM |  | 
O=C(c1ccc(C[P+](c2ccccc2)(c2ccccc2)c2ccccc2)cc1)c1ccc(C[P+](c2ccccc2)(c2ccccc2)c2ccccc2)cc1.[Br-].[Br-] | 1.53 µM | 2.73 µM | 67.25% | 
CC[P+](CC)(CC)Cc1ccc(C(=O)c2ccc(C[P+](CC)(CC)CC)cc2)cc1 | > 50 µM | > 50 µM |  | 
CCCCCCCC[P+](CCCCCCCC)(CCCCCCCC)Cc1ccc(C(=O)c2ccc(C[P+](CCCCCCCC)(CCCCCCCC)CCCCCCCC)cc2)cc1.[Br-].[Br-] | 1.37 µM | 5.66 µM | 10.8% | 
CCCC[P+](CCCC)(CCCC)Cc1ccc(C(=O)c2ccc(C[P+](CCCC)(CCCC)CCCC)cc2)cc1 | > 50 µM | > 50 µM |  | 
O=C(c1ccc(C[P+](c2ccco2)(c2ccco2)c2ccco2)cc1)c1ccc(C[P+](c2ccco2)(c2ccco2)c2ccco2)cc1 | > 50 µM | 18.1 µM |  | 
CC[P+](Cc1ccc(C(=O)c2ccc(C[P+](CC)(c3ccccc3)c3ccccc3)cc2)cc1)(c1ccccc1)c1ccccc1.[Br-].[Br-] | 14 µM | 6.9 µM | 100% | 
Cc1ccc([P+](Cc2ccc(C(=O)c3ccc(C[P+](c4ccccc4)(c4ccccc4)c4ccc(C)cc4)cc3)cc2)(c2ccccc2)c2ccccc2)cc1.[Br-].[Br-] | 1.38 µM | 1.2 µM | 53.25% | 
O=C(c1ccc(C[P+](c2ccccc2)(C2CCCCC2)C2CCCCC2)cc1)c1ccc(C[P+](c2ccccc2)(C2CCCCC2)C2CCCCC2)cc1.[Br-].[Br-] | 1.45 µM | 2.1 µM | 83.12% | 
CCCCCCCCCCCCCCCCOP(=O)([O-])OCC[N+](C)(C)C [MILTEFOSINE] | 26.3 µM | 12.5 µM | 75% | 
CC(C)C[P+](Cc1ccc(C(=O)c2ccc(C[P+](CC(C)C)(CC(C)C)CC(C)C)cc2)cc1)(CC(C)C)CC(C)C | > 50 µM | > 50 µM |  | 
C[P+](Cc1ccc(C(=O)c2ccc(C[P+](C)(c3ccccc3)c3ccccc3)cc2)cc1)(c1ccccc1)c1ccccc1.[Br-].[Br-] | 1.64 µM | 19.3 µM | 100% | 
